Measurements: ChEMBL document CHEMBL1148119, “Monoterpene hydroperoxides with trypanocidal activity from Chenopodium ambrosioides” (J Nat Prod, 2002)
≈ marks a conversion by molar mass, not a printed value. Calls of active or inactive are those of the source. No cut-off for these calls is given here.

Tests used:
Trypanosoma cruzi [1] = assay: Trypanocidal activity against Trypanosoma cruzi Tulahuen epimastigotes assessed as minimal lethal concentration after 24 hrs; type: functional
How it was run: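 Tulahuen epimastigotes kept in GIT medium with hemin (12.4 µM). Parasites in medium (10 µL) incubated with sample in EtOH (5 µL) plus autoclaved saline (185 µL) for 24 h. Motility checked by microscopy (×100). MLC taken as minimum lethal concentration. Duplicates; gentian violet positive control.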

HeLa = assay: Cytotoxicity against human HeLa cells at 10 ug/mL; type: cell-based
Trypanosoma cruzi [2] = assay: Antitrypanosomal activity against Trypanosoma cruzi trypomastigotes infected in human HeLa cells assessed as inhibition of amastigotes proliferation at 1 ug/mL after 4 days by HeLa cell-infection assay; type: functional, organism-based
How it was run: (§1)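 HeLa cells (5 × 10^3 cells/mL/well) grown on coverslips 2 days at 37 °C, 5% CO2, then infected with T. cruzi trypomastigotes (1.2 × 10^4 parasites/well). Compound in ethanol (10 µL) added right after infection. Day 4: fixed, Diff-Quik stained, mounted. >200 host cells in random fields scored for % infected cells (>1 amastigote) and mean amastigotes per infected cell. Mean ± SE.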

Trypanosoma cruzi [3] = assay: Antitrypanosomal activity against Trypanosoma cruzi trypomastigotes infected in human HeLa cells assessed as inhibition of infection at 1 ug/mL after 4 days by HeLa cell-infection assay; type: functional; set-up: scale not given: the % may be the effect or the level left; how it was run: as §1
Trypanosoma cruzi [4] = assay: Antitrypanosomal activity against Trypanosoma cruzi trypomastigotes infected in human HeLa cells assessed as number of amastigotes per infected cell at 1 ug/mL after 4 days by HeLa cell-infection assay; type: functional; how it was run: as §1
Trypanosoma cruzi [5] = assay: Antitrypanosomal activity against Trypanosoma cruzi trypomastigotes infected in human HeLa cells assessed as infection rate at 1 ug/mL after 4 days by HeLa cell-infection assay; type: functional; how it was run: as §1
Trypanosoma cruzi [6] = assay: Trypanocidal activity against Trypanosoma cruzi Tulahuen epimastigotes up to 400 uM after 24 hrs; type: functional, organism-based
How it was run: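 Tulahuen epimastigotes maintained in GIT medium with hemin (12.4 μM). Parasite suspension incubated 24 h with sample in EtOH plus autoclaved saline. Motility checked by microscopy (×100) and minimum lethal concentration (MLC) recorded. Duplicate assays; gentian violet positive control.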

SMILES | MLC (Trypanosoma cruzi [1]) [µM] | Activity (HeLa) | Activity (Trypanosoma cruzi [2]) | Activity (Trypanosoma cruzi [3]) | Activity (Trypanosoma cruzi [4]) | Activity (Trypanosoma cruzi [5]) [%] | Activity (Trypanosoma cruzi [6])
C=C(C)[C@H]1CCC(=C)[C@@H](OO)C1 | 1.2 (≈ 0.202 µg/mL) |  |  |  |  |  | 
C=C(C)[C@@H]1C=C[C@](C)(OO)CC1 | 3.1 (≈ 0.522 µg/mL) | Toxic | inactive | 88% | 19.1 | 1.5 | 
C=C(C)[C@H]1CCC(=C)[C@H](O)C1 |  |  |  |  |  |  | inactive
C=C(C)[C@H]1CCC(=C)[C@@H](O)C1 |  |  |  |  |  |  | inactive
C=C(C)[C@H]1CCC(=C)[C@H](OO)C1 | 1.6 (≈ 0.269 µg/mL) | Toxic | inactive | 63% | 18.6 | 4.4 | 
CC(C)C12C=CC(C)(CC1)OO2 (stereo unspecified) [ASCARIDOLE] | 23 (≈ 3.87 µg/mL) |  | inactive |  | 22.8 | 8.5 | 
C=C(C)[C@@H]1C=C[C@](C)(O)CC1 |  |  |  |  |  |  | inactive
C=C(C)[C@@H]1C=C[C@@](C)(O)CC1 |  |  |  |  |  |  | inactive
CN(C)c1ccc(C(=C2C=CC(=[N+](C)C)C=C2)c2ccc(N(C)C)cc2)cc1.[Cl-] [GENTIAN VIOLET] | 6.3 |  |  |  |  |  | 
Oc1ncnc2[nH]ncc12 [ALLOPURINOL] |  |  | inactive |  | 10.9 | 7 | 
C=C(C)[C@@H]1C=C[C@@](C)(OO)CC1 | 0.8 (≈ 0.135 µg/mL) | Toxic | inactive | Active | 12 | 0.13 | 
